# Results reported in ChEMBL document CHEMBL5724801, “EUbOPEN Chemogenomics Library - Multiplex” (2024).
# Values joined by “and” are separate entries in the source; they are usually repeats but may differ in a detail not shown here. Identical values can stand only once.
# Columns and labels:
# [1] = system: Fibroblast; test: Multiplex assay against human fibroblast; assay type: toxicity, cell-based
# Method in brief: (§1)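 With compound added, live cells were imaged on a CQ1 microscope at 37°C and 5% CO2; staining with Hoechst33342, BioTracker Green Microtubule Cytoskeleton Dye, MitoTracker Red and Annexin V Alexa Fluor 680 had been done at seeding. The CellPathfinder machine-learning gating scheme split cells into Hoechst high-intensity objects or normal cells, normal cells into healthy, pyknosed or fragmented nuclei, and pyknosed cells into mitotic or apoptotic. The tubulin, mitochondrial-mass and membrane-permeability phenotypes are per cents of healthy-nucleus cells.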
# [2] = system: HEK-293T; test: Multiplex assay against HEK293T; assay type: toxicity, cell-based; details: human; method in brief: as §1
# [3] = 12 h, 1 µM, compound concentration 1 uM
# [4] = 12 h, 10 µM, compound concentration 10 uM
# [5] = 24 h, 1 µM, compound concentration 1 uM
# [6] = 24 h, 10 µM, compound concentration 10 uM
# [7] = 48 h, 1 µM, compound concentration 1 uM
# [8] = 48 h, 10 µM, compound concentration 10 uM
structure (smiles),measurement,setting,value
O=c1ccc2ccc(OCCCCN3CCN(c4cccc5sccc45)CC3)cc2[nH]1 [BREXPIPRAZOLE],Population Apoptotic (%),[1]; [3],56% and 48%
same,Population Fragmented Nuclei (%),[1]; [3],17% and 33%
same,Population Healthy Nuclei (%),[1]; [3],62% and 44%
same,Population Hoechst High Intensity Objects (%),[1]; [3],2% and 5%
same,Population Membrane Permeable-Phenotype (%),[1]; [3],0% and 2%
same,Population Mitochondria Different-Phenotype (%),[1]; [3],5% and 15%
same,Population Mitotic Cells (%),[1]; [3],44% and 51%
same,Population Normal (%),[1]; [3],97% and 94%
same,Population Pyknosed Nuclei (%),[1]; [3],20% and 21%
same,Population Tubulin-Different-Phenotype (%),[1]; [3],41% and 73%
same,Total Cell Count,[1]; [3],126 and 169
same,Population Apoptotic (%),[1]; [4],68% and 45%
same,Population Fragmented Nuclei (%),[1]; [4],16% and 30%
same,Population Healthy Nuclei (%),[1]; [4],64% and 49%
same,Population Hoechst High Intensity Objects (%),[1]; [4],1% and 11%
same,Population Membrane Permeable-Phenotype (%),[1]; [4],0% and 2%
same,Population Mitochondria Different-Phenotype (%),[1]; [4],39% and 25%
same,Population Mitotic Cells (%),[1]; [4],31% and 54%
same,Population Normal (%),[1]; [4],98% and 88%
same,Population Pyknosed Nuclei (%),[1]; [4],19% and 20%
same,Population Tubulin-Different-Phenotype (%),[1]; [4],83% and 81%
same,Total Cell Count,[1]; [4],203 and 243
same,Population Apoptotic (%),[1]; [5],56% and 33%
same,Population Fragmented Nuclei (%),[1]; [5],17% and 32%
same,Population Healthy Nuclei (%),[1]; [5],69% and 52%
same,Population Hoechst High Intensity Objects (%),[1]; [5],1% and 3%
same,Population Membrane Permeable-Phenotype (%),[1]; [5],0% and 2%
same,Population Mitochondria Different-Phenotype (%),[1]; [5],8% and 14%
same,Population Mitotic Cells (%),[1]; [5],43% and 66%
same,Population Normal (%),[1]; [5],98% and 96%
same,Population Pyknosed Nuclei (%),[1]; [5],13% and 14%
same,Population Tubulin-Different-Phenotype (%),[1]; [5],43% and 76%
same,Total Cell Count,[1]; [5],122 and 173
same,Population Apoptotic (%),[1]; [6],58% and 65%
same,Population Fragmented Nuclei (%),[1]; [6],13% and 30%
same,Population Healthy Nuclei (%),[1]; [6],54% and 40%
same,Population Hoechst High Intensity Objects (%),[1]; [6],13% and 19%
same,Population Membrane Permeable-Phenotype (%),[1]; [6],0%
same,Population Mitochondria Different-Phenotype (%),[1]; [6],63% and 34%
same,Population Mitotic Cells (%),[1]; [6],41% and 34%
same,Population Normal (%),[1]; [6],86% and 80%
same,Population Pyknosed Nuclei (%),[1]; [6],31% and 28%
same,Population Tubulin-Different-Phenotype (%),[1]; [6],85% and 71%
same,Total Cell Count,[1]; [6],218 and 239
same,Population Apoptotic (%),[1]; [7],62% and 60%
same,Population Fragmented Nuclei (%),[1]; [7],24% and 42%
same,Population Healthy Nuclei (%),[1]; [7],62% and 51%
same,Population Hoechst High Intensity Objects (%),[1]; [7],4%
same,Population Membrane Permeable-Phenotype (%),[1]; [7],0% and 1%
same,Population Mitochondria Different-Phenotype (%),[1]; [7],10% and 9%
same,Population Mitotic Cells (%),[1]; [7],37% and 40%
same,Population Normal (%),[1]; [7],95%
same,Population Pyknosed Nuclei (%),[1]; [7],12% and 5%
same,Population Tubulin-Different-Phenotype (%),[1]; [7],52% and 67%
same,Total Cell Count,[1]; [7],133 and 175
same,Population Apoptotic (%),[1]; [8],62% and 44%
same,Population Fragmented Nuclei (%),[1]; [8],18% and 30%
same,Population Healthy Nuclei (%),[1]; [8],50% and 43%
same,Population Hoechst High Intensity Objects (%),[1]; [8],34%
same,Population Membrane Permeable-Phenotype (%),[1]; [8],0%
same,Population Mitochondria Different-Phenotype (%),[1]; [8],60% and 20%
same,Population Mitotic Cells (%),[1]; [8],37% and 55%
same,Population Normal (%),[1]; [8],65%
same,Population Pyknosed Nuclei (%),[1]; [8],31% and 26%
same,Population Tubulin-Different-Phenotype (%),[1]; [8],88% and 55%
same,Total Cell Count,[1]; [8],208 and 317
same,Population Apoptotic (%),[2]; [3],44% and 42%
same,Population Fragmented Nuclei (%),[2]; [3],6% and 5%
same,Population Healthy Nuclei (%),[2]; [3],77% and 80%
same,Population Hoechst High Intensity Objects (%),[2]; [3],6%
same,Population Membrane Permeable-Phenotype (%),[2]; [3],0%
same,Population Mitochondria Different-Phenotype (%),[2]; [3],67% and 69%
same,Population Mitotic Cells (%),[2]; [3],55% and 57%
same,Population Normal (%),[2]; [3],93%
same,Population Pyknosed Nuclei (%),[2]; [3],15% and 14%
same,Population Tubulin-Different-Phenotype (%),[2]; [3],51% and 47%
same,Total Cell Count,[2]; [3],392 and 354
same,Population Apoptotic (%),[2]; [4],82% and 85%
same,Population Fragmented Nuclei (%),[2]; [4],17% and 10%
same,Population Healthy Nuclei (%),[2]; [4],43% and 66%
same,Population Hoechst High Intensity Objects (%),[2]; [4],66% and 41%
same,Population Membrane Permeable-Phenotype (%),[2]; [4],0%
same,Population Mitochondria Different-Phenotype (%),[2]; [4],97% and 100%
same,Population Mitotic Cells (%),[2]; [4],17% and 14%
same,Population Normal (%),[2]; [4],33% and 59%
same,Population Pyknosed Nuclei (%),[2]; [4],38% and 23%
same,Population Tubulin-Different-Phenotype (%),[2]; [4],81% and 62%
same,Total Cell Count,[2]; [4],299 and 200
same,Population Apoptotic (%),[2]; [5],41% and 42%
same,Population Fragmented Nuclei (%),[2]; [5],10% and 4%
same,Population Healthy Nuclei (%),[2]; [5],73% and 87%
same,Population Hoechst High Intensity Objects (%),[2]; [5],8% and 2%
same,Population Membrane Permeable-Phenotype (%),[2]; [5],0%
same,Population Mitochondria Different-Phenotype (%),[2]; [5],51% and 52%
same,Population Mitotic Cells (%),[2]; [5],58% and 57%
same,Population Normal (%),[2]; [5],91% and 97%
same,Population Pyknosed Nuclei (%),[2]; [5],16% and 7%
same,Population Tubulin-Different-Phenotype (%),[2]; [5],36% and 35%
